Source: ChEMBL document CHEMBL1671628, “Cell density and cell aging as factors modulating antifungal resistance of Candida albicans biofilms” (2008)
Values after ≈ are worked out from the molar mass of the structure shown.

Columns and labels:
[1] = test system: Candida albicans; test: Antifungal activity against 10^7 cells/ml Candida albicans ATCC 90028 planktonic cells by XTT reduction assay; assay type: functional
Method in brief: (§1)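 High-density planktonic suspensions (10^7 or 10^8 cells/ml) added to serially double-diluted drugs as in the NCCLS setup, run in parallel in RPMI 1640 + 2% glucose and YNB + 100 mM glucose. Viability read by XTT (1 mg/ml) with menadione (0.4 mM stock, 5:1), 3 h dark at 37°C, A490 minus blank wells. MIC50 = lowest concentration giving 50% reduction versus drug-free control.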

[2] = test system: Candida albicans; test: Antifungal activity against 10^7 cells/ml wild-type Candida albicans BF-1 planktonic cells by XTT reduction assay; assay type: functional; method in brief: as §1
[3] = test system: Candida albicans; test: Antifungal activity against 10^8 cells/ml Candida albicans ATCC 90028 planktonic cells by XTT reduction assay; assay type: functional; method in brief: as §1
[4] = test system: Candida albicans; test: Antifungal activity against 10^8 cells/ml wild-type Candida albicans BF-1 planktonic cells by XTT reduction assay; assay type: functional
Method in brief: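 Planktonic suspensions at 1 × 10^8 cells/ml added to twofold serial drug dilutions in 96-well plates (NCCLS format). Run in parallel in RPMI 1640 + 2% glucose and YNB + 100 mM glucose. Readout by XTT reduction: XTT–menadione in PBS, 3 h at 37°C in the dark, A490 minus blank. MIC50 is 50% reduction vs drug-free control.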

[5] = test system: Candida albicans; test: Antifungal activity against 24 hrs cultures of 10^7 cells/ml Candida albicans ATCC 90028 biofilms by XTT reduction assay; assay type: functional
Method in brief: (§2)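 Washed late-exponential cells at 1 × 10^7 cells/ml in YNB + 100 mM glucose were adhered 1.5 h at 37°C with shaking at 75 rpm, washed, then grown 24 or 48 h at 37°C, 75 rpm. Biofilms were washed and exposed 24 or 48 h at 37°C to twofold dilutions in RPMI + 2% glucose. Read by XTT at A490. MIC50 is 50% reduction vs drug-free control. Three experiments, four replicates.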

[6] = test system: Candida albicans; test: Antifungal activity against 24 hrs cultures of 10^7 cells/ml wild-type Candida albicans BF-1 biofilms by XTT reduction assay; assay type: functional; method in brief: as §2
[7] = test system: Candida albicans; test: Antifungal activity against 10^3 cells/ml Candida albicans SC5314 by NCCLS method; assay type: functional
Method in brief: (§3)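 Planktonic broth microdilution per NCCLS (CLSI): inoculum from 24-h SDA cultures adjusted to 0.5 McFarland at 520 nm, diluted in RPMI 1640 to about 0.5 × 10^3 to 2.5 × 10^3 cells/ml. Cells exposed to twofold drug dilutions, incubated 35°C for 48 h, then MIC read. Three separate occasions.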

[8] = test system: Candida albicans; test: Antifungal activity against 10^8 cells/ml Candida albicans SC5314 planktonic cells by XTT reduction assay; assay type: functional; method in brief: as §1
[9] = test system: Candida albicans; test: Antifungal activity against 24 hrs cultures of 10^7 cells/ml Candida albicans SC5314 biofilms by XTT reduction assay; assay type: functional; conditions: SC5314, 24 h; method in brief: as §2
[10] = test system: Candida albicans; test: Antifungal activity against 24 hrs cultures of 10^7 cells/ml Candida albicans ATCC 90028 planktonic cells by XTT reduction method; assay type: functional
Method in brief: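 Standard 1 × 10^7 cells/ml suspension in YNB + 100 mM glucose propagated planktonically 24 h alongside age-matched biofilms, then exposed to twofold drug dilutions. Metabolic activity read by XTT–menadione reduction, 3 h dark, 37°C, A490 background-subtracted. MIC50 is the 50% reduction point versus drug-free control.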

[11] = test system: Candida albicans; test: Antifungal activity against 24 hrs cultures of 10^7 cells/ml Candida albicans BF-1 planktonic cells by XTT reduction method; assay type: functional
Method in brief: (§4)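 Age-matched planktonic cultures were grown from the same 1 × 10^7 cells/ml YNB + 100 mM glucose suspension under the biofilm conditions for 24 or 48 h. They were tested against twofold drug dilutions by XTT reduction (3 h at 37°C in the dark, A490 minus blank). MIC50 is 50% reduction vs drug-free control.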

[12] = test system: Candida albicans; test: Antifungal activity against 48 hrs cultures of 10^7 cells/ml Candida albicans ATCC 90028 planktonic cells by XTT reduction method; assay type: functional; method in brief: as §4
[13] = test system: Candida albicans; test: Antifungal activity against 48 hrs cultures of 10^7 cells/ml Candida albicans BF-1 planktonic cells by XTT reduction method; assay type: functional; method in brief: as §4
[14] = test system: Candida albicans; test: Antifungal activity against 24 hrs cultures of 10^7 cells/ml Candida albicans ATCC 90028 biofilms by XTT reduction method; assay type: functional; method in brief: as §2
[15] = test system: Candida albicans; test: Antifungal activity against 24 hrs cultures of 10^7 cells/ml Candida albicans BF-1 biofilms by XTT reduction method; assay type: functional; method in brief: as §2
[16] = test system: Candida albicans; test: Antifungal activity against 48 hrs cultures of 10^7 cells/ml Candida albicans ATCC 90028 biofilms by XTT reduction method; assay type: functional; method in brief: as §2
[17] = test system: Candida albicans; test: Antifungal activity against 48 hrs cultures of 10^7 cells/ml Candida albicans BF-1 biofilms by XTT reduction method; assay type: functional; method in brief: as §2
[18] = test system: Candida albicans; test: Antifungal activity against 24 hrs cultures of 10^7 cells/ml biofilm-derived Candida albicans ATCC 90028 planktonic cells hrs by XTT reduction method; assay type: functional
Method in brief: (§5)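 Biofilms grown from 1 × 10^7 cells/ml (YNB + 100 mM glucose, 1.5 h adherence, 37°C, 75 rpm) for 24 or 48 h, washed, scraped and moved to wells of serially double-diluted drugs. Incubated with drug 24 or 48 h, then XTT–menadione read at 490 nm. MIC50 = 50% reduction versus drug-free control.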

[19] = test system: Candida albicans; test: Antifungal activity against 24 hrs cultures of 10^7 cells/ml biofilm-derived Candida albicans BF-1 planktonic cells hrs by XTT reduction method; assay type: functional
Method in brief: (§6)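 Biofilms grown 24 or 48 h from 1 × 10^7 cells/ml were washed, scraped and transferred into plates of twofold serially diluted drugs. They were incubated 24 or 48 h. MIC was read by XTT reduction (3 h at 37°C in the dark, A490 minus blank) as 50% reduction vs drug-free control.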

[20] = test system: Candida albicans; test: Antifungal activity against 48 hrs cultures of 10^7 cells/ml biofilm-derived Candida albicans ATCC 90028 planktonic cells hrs by XTT reduction method; assay type: functional; method in brief: as §6
[21] = test system: Candida albicans; test: Antifungal activity against 48 hrs cultures of 10^7 cells/ml biofilm-derived Candida albicans BF-1 planktonic cells hrs by XTT reduction method; assay type: functional; method in brief: as §5
[22] = test system: Candida albicans; test: Ratio of MIC for 10^8 cells/ml wild-type Candida albicans BF-1 to MIC for 10^7 cells/ml wild-type Candida albicans BF-1 grown as planktonic cells; assay type: functional; method in brief: as §1
[23] = test system: Candida albicans; test: Antifungal activity against 10^3 cells/ml Candida albicans ATCC 90028 by NCCLS method; assay type: functional; method in brief: as §3
[24] = test system: Candida albicans; test: Antifungal activity against 10^3 cells/ml wild-type Candida albicans BF-1 by NCCLS method; assay type: functional; method in brief: as §3
[25] = test system: Candida albicans; test: Antifungal activity against 10^5 cells/ml Candida albicans ATCC 90028 by EUCAST method; assay type: functional
Method in brief: (§7)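 EUCAST AFST planktonic broth microdilution: RPMI 1640 plus 2% glucose, inoculum 0.5 × 10^5 to 2.5 × 10^5 cells/ml, twofold drug dilutions. Performed on three different occasions.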

[26] = test system: Candida albicans; test: Antifungal activity against 10^5 cells/ml wild-type Candida albicans BF-1 by EUCAST method; assay type: functional; method in brief: as §7
[27] = test system: Candida albicans; test: Antifungal activity against 48 hrs cultures of 10^8 cells/ml Candida albicans ATCC 90028 biofilms by XTT reduction assay; conditions: ATCC 90028, 48 h
[28] = test system: Candida albicans; test: Antifungal activity against 48 hrs cultures of 10^8 cells/ml wild-type Candida albicans BF-1 biofilms by XTT reduction assay; conditions: BF-1, 48 h
[29] = test system: Candida albicans; test: Antifungal activity against 48 hrs cultures of 10^7 cells/ml Candida albicans ATCC 90028 biofilms by XTT reduction assay; assay type: functional; method in brief: as §2
[30] = test system: Candida albicans; test: Antifungal activity against 48 hrs cultures of 10^7 cells/ml wild-type Candida albicans BF-1 biofilms by XTT reduction assay; assay type: functional; method in brief: as §2

**Q.** With `CC(=O)N1CCN(c2ccc(OCC3COC(Cn4ccnc4)(c4ccc(Cl)cc4Cl)O3)cc2)CC1` (stereo not drawn) [KETOCONAZOLE] as the compound, how does the MIC [1] read?
**A.** 8 µg/mL (≈ 15.1 µM)

**Q.** What about the MIC [2] of the same compound?
**A.** 16 µg/mL (≈ 30.1 µM)

**Q.** And the MIC [3]?
**A.** 64 µg/mL (≈ 120 µM)

**Q.** And the MIC [4]?
**A.** > 64 µg/mL

**Q.** What about the MIC ([5]; ATCC 90028, 24 h) of the same compound?
**A.** 64 µg/mL (≈ 120 µM)

**Q.** And the MIC ([6]; BF-1, 24 h)?
**A.** > 64 µg/mL

**Q.** What about the MIC [7] of the same compound?
**A.** 0.125 µg/mL (≈ 0.235 µM)

**Q.** And the MIC [8]?
**A.** > 64 µg/mL

**Q.** And the MIC [9]?
**A.** > 64 µg/mL

**Q.** What about the MIC ([10]; ATCC 90028, 24 h) of the same compound?
**A.** 8 µg/mL (≈ 15.1 µM)

**Q.** And the MIC ([11]; BF-1, 24 h)?
**A.** 16 µg/mL (≈ 30.1 µM)

**Q.** What about the MIC ([12]; ATCC 90028, 48 h) of the same compound?
**A.** > 64 µg/mL

**Q.** What about the MIC ([13]; BF-1, 48 h) of the same compound?
**A.** > 64 µg/mL

**Q.** What about the MIC ([14]; ATCC 90028, 24 h) of the same compound?
**A.** > 64 µg/mL

**Q.** And the MIC ([15]; BF-1, 24 h)?
**A.** > 64 µg/mL

**Q.** And the MIC ([16]; ATCC 90028, 48 h)?
**A.** > 64 µg/mL

**Q.** What about the MIC ([17]; BF-1, 48 h) of the same compound?
**A.** > 64 µg/mL

**Q.** What about the MIC ([18]; ATCC 90028, 24 h) of the same compound?
**A.** > 64 µg/mL

**Q.** What about the MIC ([19]; BF-1, 24 h) of the same compound?
**A.** > 64 µg/mL

**Q.** What about the MIC ([20]; ATCC 90028, 48 h) of the same compound?
**A.** > 64 µg/mL

**Q.** And the MIC ([21]; BF-1, 48 h)?
**A.** > 64 µg/mL

**Q.** And the Ratio [22]?
**A.** 256

**Q.** What about the MIC [23] of the same compound?
**A.** 0.125 µg/mL (≈ 0.235 µM)

**Q.** What about the MIC [24] of the same compound?
**A.** 0.125 µg/mL (≈ 0.235 µM)

**Q.** What about the MIC [25] of the same compound?
**A.** 0.125 µg/mL (≈ 0.235 µM)

**Q.** And the MIC [26]?
**A.** 0.125 µg/mL (≈ 0.235 µM)

**Q.** And the MIC [27]?
**A.** 64 µg/mL (≈ 120 µM)

**Q.** And the MIC [28]?
**A.** > 64 µg/mL

**Q.** With NYSTATIN as the compound, how does the MIC [1] read?
**A.** 2 µg/mL

**Q.** And the MIC [2]?
**A.** 2 µg/mL

**Q.** And the MIC [3]?
**A.** 8 µg/mL

**Q.** What about the MIC [4] of the same compound?
**A.** 16 µg/mL

**Q.** What about the MIC [5] of the same compound?
**A.** 16 µg/mL

**Q.** And the MIC [6]?
**A.** 32 µg/mL

**Q.** And the MIC [29]?
**A.** 16 µg/mL

**Q.** What about the MIC [30] of the same compound?
**A.** 32 µg/mL

**Q.** What about the MIC [10] of the same compound?
**A.** 2 µg/mL

**Q.** What about the MIC [11] of the same compound?
**A.** 4 µg/mL

**Q.** What about the MIC [12] of the same compound?
**A.** 8 µg/mL

**Q.** What about the MIC [13] of the same compound?
**A.** 16 µg/mL

**Q.** What about the MIC [14] of the same compound?
**A.** 16 µg/mL

**Q.** And the MIC [15]?
**A.** 32 µg/mL

**Q.** What about the MIC [16] of the same compound?
**A.** 16 µg/mL

**Q.** And the MIC [17]?
**A.** 32 µg/mL

**Q.** And the MIC [18]?
**A.** 2 µg/mL

**Q.** What about the MIC [19] of the same compound?
**A.** 4 µg/mL

**Q.** And the MIC [20]?
**A.** 8 µg/mL

**Q.** And the MIC [21]?
**A.** 16 µg/mL

**Q.** What about the Ratio [22] of the same compound?
**A.** 8

**Q.** And the MIC [23]?
**A.** 1 µg/mL

**Q.** And the MIC [24]?
**A.** 2 µg/mL

**Q.** And the MIC [25]?
**A.** 1 µg/mL

**Q.** What about the MIC [26] of the same compound?
**A.** 2 µg/mL
